pIC50, pKi: −log10 of the molar value. The source made the active and inactive calls. The calls are words filed in the database; no cut-off is given here.
Assays:
[1] = molecular target: T1, Elastase (Pseudomonas aeruginosa (strain ATCC 15692 / PAO1 / 1C / PRS 101 / LMG12228), UniProt P14756); test: Inhibition of Pseudomonas aeruginosa PA14 LasB using 2-Aminobenzoyl-AlaGly-Leu-Ala-4-Nitrobenzylamide as fluorogenic substrate preincubated for 15 mins followed by substrate addition measured after 60 mins by FRET assay
T1 sequence (P14756 whole entry): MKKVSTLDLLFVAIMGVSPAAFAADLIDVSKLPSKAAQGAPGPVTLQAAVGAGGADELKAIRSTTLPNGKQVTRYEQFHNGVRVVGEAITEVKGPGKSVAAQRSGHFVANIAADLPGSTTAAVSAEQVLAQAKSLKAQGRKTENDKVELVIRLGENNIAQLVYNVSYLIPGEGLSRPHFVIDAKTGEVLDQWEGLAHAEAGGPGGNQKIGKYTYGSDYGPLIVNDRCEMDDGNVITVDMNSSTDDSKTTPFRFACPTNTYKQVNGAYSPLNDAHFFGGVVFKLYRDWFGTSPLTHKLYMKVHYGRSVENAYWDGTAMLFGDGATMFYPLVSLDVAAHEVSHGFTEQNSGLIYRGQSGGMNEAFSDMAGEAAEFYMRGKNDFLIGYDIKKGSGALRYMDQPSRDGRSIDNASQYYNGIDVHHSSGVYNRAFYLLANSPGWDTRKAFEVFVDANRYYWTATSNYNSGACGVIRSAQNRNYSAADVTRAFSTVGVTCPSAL
Method in brief: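 IC50 from at least two independent experiments, each run in duplicate. Thioacetate analogues were scored as percent inhibition at 200 μM.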

[2] = system: HepG2; test: Cytotoxicity against human HepG2 cells assessed as reduction in cell viability by MTT assay; assay type: cell-based
[3] = system: HEK293; test: Cytotoxicity against HEK293 cells assessed as reduction in cell viability by MTT assay; assay type: cell-based; details: Homo sapiens
[4] = system: A549; test: Cytotoxicity against human A549 cells assessed as reduction in cell viability by MTT assay; assay type: cell-based
[5] = Toxicity in 1 day post-fertilized zebrafish embryo AB measured up to 120 hrs post-fertilization by microscopic analysis; set-up: species or system Danio rerio; details: in vivo, read-out: MTC
Method in brief: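 Embryos were placed singly per well, 10 per condition, in freshly prepared compound at 2–100 μM with 1% DMSO final. Defects, heart rate, touch-evoked locomotion and survival were scored daily by microscopy; read-out was maximum tolerated concentration.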

[6] = system: Bacillus cereus; test: Ex vivo inhibition of Bacillus cereus Q1 ColQ1-mediated collagenolytic-activity in pig skin explant assessed as reduction in hydroxyproline release up to 400 uM preincubated for 1 hr followed by skin explant addition and measured upto 24 hrs by spectrophotometric assay
Method in brief: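 Pig skin explant punches, stored in DMEM with 15% glycerol at −80 °C, incubated in DMEM with 300 nM ColQ1, 4 mM CaCl2 and 10 μM ZnCl2. Compound pre-incubated with the enzyme mixture for 1 h at 37 °C, 5% CO2, then explant added, shaken at 300 rpm at 37 °C. Medium sampled at time points; hydroxyproline measured by absorbance against a hydroxyproline calibration curve.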

[7] = system: Hathewaya histolytica; test: Toxicity in Clostridium histolyticum DSM 1126 assessed as reduction in bacterial growth after 48 hrs; assay type: organism-based; details: in vivo
Method in brief: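 Brain heart infusion broth; inoculum adjusted to McFarland 2 then prediluted 1:100. […] Means of at least two independent determinations.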

[8] = system: Pseudomonas aeruginosa; test: Toxicity in Pseudomonas aeruginosa PA14 assessed as reduction in bacterial growth after 18 hrs; assay type: organism-based; details: in vivo
[9] = molecular target: T1, Elastase; test: Inhibition of Pseudomonas aeruginosa LasB using aminobenzoyl-Ala-Gly-Leu-Ala-p-nitro-benzyl-amide as fluorogenic substrate by fluorimetric assay
[10] = molecular target: T2, Collagenase ColH (Hathewaya histolytica, UniProt Q46085); test: Inhibition of Clostridium histolyticum ColH peptidase domain expressed in Escherichia coli BL21(DE3) cells using Mca-Ala-Gly-Pro-Pro-Gly-Pro-Dpa-Gly-Arg-NH2 as substrate preincubated for 1 hr followed by substrate addition measured for 2 mins by FRET assay
T2 sequence (Q46085 whole entry): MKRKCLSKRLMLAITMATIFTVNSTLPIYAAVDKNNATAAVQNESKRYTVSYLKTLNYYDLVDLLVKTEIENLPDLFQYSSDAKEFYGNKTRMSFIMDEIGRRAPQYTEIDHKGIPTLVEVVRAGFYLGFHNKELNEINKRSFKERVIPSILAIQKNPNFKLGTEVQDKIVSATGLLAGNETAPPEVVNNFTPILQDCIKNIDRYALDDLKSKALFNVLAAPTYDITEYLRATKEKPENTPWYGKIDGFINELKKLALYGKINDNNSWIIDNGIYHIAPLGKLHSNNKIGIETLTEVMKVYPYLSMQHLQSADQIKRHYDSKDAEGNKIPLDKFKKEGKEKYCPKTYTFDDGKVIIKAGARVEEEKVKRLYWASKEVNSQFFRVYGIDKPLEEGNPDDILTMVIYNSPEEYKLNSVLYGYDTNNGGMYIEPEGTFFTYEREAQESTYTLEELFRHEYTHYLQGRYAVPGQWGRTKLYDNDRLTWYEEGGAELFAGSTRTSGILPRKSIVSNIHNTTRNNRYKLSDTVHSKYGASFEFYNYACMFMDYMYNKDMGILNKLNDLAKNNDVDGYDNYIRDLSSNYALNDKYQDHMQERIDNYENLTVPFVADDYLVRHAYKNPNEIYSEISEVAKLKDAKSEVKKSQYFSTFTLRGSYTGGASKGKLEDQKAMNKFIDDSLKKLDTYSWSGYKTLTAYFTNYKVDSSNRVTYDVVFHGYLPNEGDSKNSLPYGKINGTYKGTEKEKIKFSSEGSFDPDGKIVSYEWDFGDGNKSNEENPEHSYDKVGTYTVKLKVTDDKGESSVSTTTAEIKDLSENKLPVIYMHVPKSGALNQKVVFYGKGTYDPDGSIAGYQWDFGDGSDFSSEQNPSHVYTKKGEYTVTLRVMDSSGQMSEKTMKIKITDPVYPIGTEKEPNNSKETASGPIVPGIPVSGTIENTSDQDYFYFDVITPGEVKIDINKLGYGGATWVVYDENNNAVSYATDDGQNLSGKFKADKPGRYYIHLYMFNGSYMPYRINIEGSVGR
Method in brief: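 Peptidolytic ColH-PD activity read by FRET. Compounds were first screened at 1 μM (means of three independent experiments), then tested dose-response with the reducing agent TCEP present. IC50 values came from at least two independent experiments run in duplicate.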

Work on `CC(=O)SCC1CC(=O)N(c2ccccc2)C1=O` (stereo unspecified) yielded a pIC50 [1] of less than 3.70.
Work on `CC(=O)c1ccc(N2C(=O)CC(S)C2=O)cc1` (stereo unspecified) yielded a pIC50 [2] of less than 4.00, a pIC50 [3] of less than 4.00 and a pIC50 [4] of less than 4.00. The MNTC [5] was no less than 30 µM, the inhibition [6] was “Active” and the MIC [7] was greater than 100 µM.
For `CC(=O)SCC1CC(=O)N(c2ccc(C(C)=O)cc2)C1=O` (stereo unspecified), the pIC50 [1] was less than 3.70.
Work on `O=C1CC(CS)C(=O)N1c1ccc(F)c(F)c1` (stereo unspecified) yielded an MIC [8] greater than 100 µM.
Compound `O=C1CC(S)C(=O)N1c1ccc(F)c(F)c1` (stereo unspecified) has an MNTC [5] of no less than 30 µM and an MIC [8] greater than 100 µM.
Work on `CC(=O)SC1CC(=O)N(c2ccc(OC(F)(F)F)c(Cl)c2)C1=O` (stereo unspecified) yielded a pIC50 [1] of less than 3.70.
With `CC(=O)SC1CC(=O)N(c2ccc(Cl)c(Cl)c2)C1=O` (stereo unspecified) the pIC50 [1] was less than 3.70.
Compound `COc1ccc(N2C(=O)CC(SC(C)=O)C2=O)cc1` (stereo unspecified) has a pIC50 [1] of less than 3.70.
Compound `COc1ccc(N2C(=O)CC(CSC(C)=O)C2=O)cc1` (stereo unspecified) has a pIC50 [1] of less than 3.70.
`NC(=O)[C@H](Cc1ccc(O)cc1)NC(=O)[C@H](Cc1c[nH]c2ccccc12)NC(=O)CS` gave a pKi [9] of 7.39.
Work on `O=C(CS)Nc1ccc(Cl)c(Cl)c1` yielded a pIC50 [2] of less than 4.00, a pIC50 [3] of less than 4.00 and a pIC50 [4] of less than 4.00. For the same compound, the MNTC [5] was 10 µM.
For `O=C1CC(S)C(=O)N1c1ccc(Cl)c(Cl)c1` (stereo unspecified), the pIC50 [2] was less than 4.00, the pIC50 [3] was less than 4.00 and the pIC50 [4] was less than 4.00. The MIC [8] was greater than 100 µM.
Work on `CC(=O)c1ccc(NC(=O)CS)cc1` yielded a pIC50 [10] of 7.77, a pIC50 [2] of less than 4.00 and a pIC50 [3] of less than 4.00. The pIC50 [4] was less than 4.00.
Compound `CC(=O)SCC1CC(=O)N(c2ccc(Cl)c(Cl)c2)C1=O` (stereo unspecified) has a pIC50 [1] of less than 3.70.
For `CC(=O)c1ccc(N2C(=O)CC(CS)C2=O)cc1` (stereo unspecified), the pIC50 [1] was less than 3.70.
`O=C1CC(CS)C(=O)N1c1ccc(Cl)c(Cl)c1` (stereo unspecified) gave an MIC [8] greater than 100 µM.

Reference: ChEMBL document CHEMBL4619769, “N-Aryl-3-mercaptosuccinimides as Antivirulence Agents Targeting Pseudomonas aeruginosa Elastase and Clostridium Collagenases” (J Med Chem, 2020)
